Screens: PubChem, several laboratories
The list is not random: actives were taken first. Their share in the collection is about 1.8%.
MT1-MMP act inh – blockers of MT1-MMP proenzyme processing, primary screen, HT1080 RFP-PRO-GFP cells, GFP/RFP fluorescence | GFP/RFP ratio fluorescence, overnight; percent of plate control window, DMSO zero | Matrix metalloproteinase-14 (Homo sapiens), P50281 | GFP/RFP ratio change, % at 20 µM | AID 651647, 2012 | 360,000 tested, 0.061% active;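 active = GFP/RFP ratio change of at least 30% with cell ATP level not reduced by more than half and red fluorescence within 50% of control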
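Assay system: RFP-PRO-GFP reporter HT1080 cells; read-out basis: GFP/RFP fluorescence ratio; benchmarks: DMSO wells and RFP-L50D-GFP cells; doses: 20 µM single dose, 1% DMSO; schedule: overnight cell settling, then overnight compound exposure, 37 °C, 5% CO2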
bovine MsrA act – bovine MsrA enzyme activators, primary screen, biochemical, absorbance, HTS | Methionine sulfoxide reductase A (Bos taurus) | purified bovine MsrA, absorbance read-out | activation, % at 10.6 µM | 360,000 tested, 0.3% active; in the data active = activation above about 7.5%
SKN-1 block – suppressors of acrylamide-induced Pgst-4::GFP reporter in worms, primary screen, SKN-1 inhibitor project, whole organism, uHTS, GFP/RFP fluorescence ratio, strain VP596; C. elegans VP596 Pgst-4::GFP/RFP ratio, 24 h; inhibition, % at 21.8 µM; 360,000 tested, 0.49% active;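 active = interference check ratio from 0.5 to 1.5 plus GFP to RFP signal ratio inhibition reaching or exceeding a fixed threshold, cut at about 30% in these data, passing the limit was not always enough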
MIN6 prolif-1 – inducers of MIN6 beta-cell proliferation, primary screen, ATP luminescence, uHTS; MIN6 cells proliferation, ATPlite luminescence, 48 h; cells starved in 0.2% serum; 100% = growth in 10% serum; 330,000 tested, 0.29% active; proliferation, % at 10 µM; AID 2380, 2010;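 active = compounds whose signal lies at least 3.5 SD above the mean of all wells on their plate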
MsrA inh – bovine MsrA enzyme inhibitors, primary screen, biochemical, absorbance, HTS | Methionine sulfoxide reductase A (Bos taurus) | inhibition, % at 15.5 µM | 360,000 tested, 0.75% active | purified bovine MsrA, absorbance read-out; in the data active = inhibition above about 4.5%
DAGLB inh – DAGLB lipase inhibitors, primary screen, biochemical, fluorescence, HTS | Diacylglycerol lipase-beta (Homo sapiens), Q8NCG7 | HEK293T DAGLB membrane lysate, EnzChek fluorogenic substrate | inhibition, % at 5.17 µM | 340,000 tested, 0.059% active | AID 504411, 2011; in the data active = inhibition above about 34%
Target sequence (Q8NCG7 whole entry, looked up): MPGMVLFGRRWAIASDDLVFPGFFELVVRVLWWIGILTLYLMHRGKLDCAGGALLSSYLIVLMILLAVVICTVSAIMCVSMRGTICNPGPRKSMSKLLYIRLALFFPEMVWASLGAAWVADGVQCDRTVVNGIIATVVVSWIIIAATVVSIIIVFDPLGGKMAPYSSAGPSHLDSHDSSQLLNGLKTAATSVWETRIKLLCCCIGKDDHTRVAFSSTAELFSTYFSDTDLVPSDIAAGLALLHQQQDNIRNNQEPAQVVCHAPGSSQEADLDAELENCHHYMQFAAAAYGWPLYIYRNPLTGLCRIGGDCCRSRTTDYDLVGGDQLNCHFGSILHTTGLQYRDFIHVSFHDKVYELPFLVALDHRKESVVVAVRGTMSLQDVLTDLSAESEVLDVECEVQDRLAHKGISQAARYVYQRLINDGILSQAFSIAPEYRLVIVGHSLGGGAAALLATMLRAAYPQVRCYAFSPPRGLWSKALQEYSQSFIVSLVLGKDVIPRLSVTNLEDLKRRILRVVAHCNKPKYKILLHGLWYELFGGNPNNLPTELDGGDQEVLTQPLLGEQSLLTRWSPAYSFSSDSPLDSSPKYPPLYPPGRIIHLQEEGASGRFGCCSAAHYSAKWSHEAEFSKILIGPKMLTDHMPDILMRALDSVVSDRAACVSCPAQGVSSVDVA
MIN6 prolif-2 – inducers of beta-cell proliferation in MIN6, confirmation, MIN6 cells, mouse; AID 463095, 2010; proliferation increase, % at 50 µM; ATPlite luminescence, 48 h; cells kept in 0.2% serum; scaled between 0.2% and 10% serum; 920 tested, under 10 active; shares compounds with MIN6 prolif-1;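 active = proliferation increase above 40% at any of the four tested concentrations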
Numbers stand for hits; . = inactive; / = no result given.

SMILES	MT1-MMP act inh	bovine MsrA act	SKN-1 block	MIN6 prolif-1	MsrA inh	DAGLB inh	MIN6 prolif-2
O=C(NCc1ccco1)c1cc2nc(-c3cccs3)cc(C(F)(F)F)n2n1	.	.	.	7.8	.	.	.
COc1ccc(-c2cnnn2-c2ccc(N)cc2)cc1OC	.	.	.	7.6	.	.	.
COC(=O)C1=C(C)N(C)C(=NCc2ccccc2C(F)(F)F)NC1c1cccc(F)c1 (stereo not drawn)	/	/	/	/	.	/	/
O=C(c1cc(-c2cccc(Cl)c2)nc2ccccc12)N1CCCC1	.	.	.	.	.	.	/
O=c1cc(-c2ccc(O)cc2)oc2cc(O)c(C3OC(CO)C(O)C(O)C3O)c(O)c12 (stereo not drawn)	.	.	.	9.0	.	.	.
CC(C)(Oc1ccc(Cl)cc1)C(=O)Nc1c2c(nn1C(C)(C)C)CS(=O)(=O)C2	.	.	.	15	.	.	.
O=C(N/N=C/C1CC=CCC1)c1ccc(O)cc1O (stereo not drawn)	.	.	.	.	.	.	/
CCC(CC)NC(=O)C1CCN(c2ccc(S(=O)(=O)N3CCOCC3)cc2[N+](=O)[O-])CC1	.	.	.	.	.	.	/
COc1cc(S(=O)(=O)NC2CCCCC2C)ccc1-n1cnnn1 (stereo not drawn)	.	.	.	7.6	.	.	.
CC(C)(C)S(=O)N1C[C@H]2CC(=O)C=C2[C@@H]1CCO (stereo partly drawn)	/	/	/	/	.	/	/
O=C(N/N=C/C=C/c1ccccc1)c1cccc(Br)c1	.	.	.	.	.	.	/
C[C@@H]1CN([C@@H](C)CO)C(=O)CCCn2cc(nn2)CO[C@H]1CN(C)C(=O)Nc1ccc2c(c1)OCO2	/	/	/	/	.	/	/
COCCNC(=S)NN(c1ccccc1)c1ccccc1	.	.	.	9.0	.	.	.
S=c1[nH]nc(-c2ccc(Cl)cc2)n1/N=C/C=C/c1ccco1	.	.	.	.	.	/	/
CCc1cccc(CC)c1N(COC)C(=O)Cn1c(CO)nc2ccccc21	.	.	.	.	.	.	/
O=C(CN1CCN(CC(=O)Nc2ccccc2Cl)CC1)NCC1(N2CCCCC2)CCCCC1	.	.	.	.	.	.	/
O=C(c1cc(=O)c2ccccc2o1)N1CCCc2ccccc21	.	.	.	.	.	.	/
CCCCn1nnnc1C(c1cc2ccccc2o1)N1CCN(C/C=C/c2ccccc2)CC1 (stereo not drawn)	.	.	.	/	.	/	/
CCCCOC(=O)CSc1nc2c(c(=O)[nH]c(=O)n2C)n1C/C=C(\C)Cl	/	.	.	5.4	.	.	.
COC(=O)c1ccc(Cn2nnc3c(=O)[nH]c(C4CCCN(S(=O)(=O)c5ccc(C)cc5)C4)nc32)cc1 (stereo not drawn)	.	.	.	11	.	.	.
CCOC(=O)N1C(=O)[C@](CC)(c2ccccc2)N1C(=O)OCC	.	.	.	12	.	.	.
CC(C)c1ccc(/C=C/C(=O)Nc2ccc(CN3CCOCC3)cc2)cc1	.	.	.	.	.	/	/
Cc1ccc(S(=O)(=O)N2CCOC23CCN(C(=O)c2ccccc2Br)CC3)cc1	.	.	.	13	.	.	.
Cc1cccc(N2C(N)=NC(N)=NC23CCCCC3)c1	/	.	.	/	.	.	/
N#C/C(=C\c1cccc(O)c1)C(=O)N1CCCCC1	.	.	.	.	.	.	/
SMILES	MT1-MMP act inh	bovine MsrA act	SKN-1 block	MIN6 prolif-1	MsrA inh	DAGLB inh	MIN6 prolif-2
Cc1cccc(C(=O)Nc2nc3ccc(S(C)(=O)=O)cc3s2)c1	.	.	.	.	.	.	/
CC1(C(=O)NS(=O)(=O)c2ccccc2)CCN1C(=O)COc1ccc(Cl)cc1 (stereo not drawn)	.	.	.	/	.	/	/
CCOC(=O)CN(C(=O)CNC(=O)c1cccs1)C(C(=O)NC1CCCC1)c1cccnc1 (stereo not drawn)	.	.	.	.	.	.	/
CCOc1nc2cnccc2n(CC(=O)Nc2ccccc2C(=O)OC)c1=O	.	.	.	14	.	.	.
CCC(=O)Nc1ccc(NC(=S)NC(=O)c2cc3ccccc3o2)cc1	.	.	.	0.0	.	.	.
COC(=O)c1ccc2c(c1)C(C)(C)C(/C=C/c1ccc(O)cc1)=[N+]2C	.	.	.	.	.	.	/
CC(C)Cc1nc2n[nH]c(N)c2c2c1CCC2	.	.	.	0.0	.	.	.
C[C@H](CO)N1C[C@H](C)[C@@H](CN(C)S(=O)(=O)c2ccc(F)cc2)Oc2ccc(NC(=O)Cc3ccccc3)cc2C1=O	.	.	.	.	.	.	/
CNC(=O)c1c(NC(=O)c2ccc(N3C(=O)CCC3=O)cc2)sc2c1CCCC2	.	.	.	.	.	.	/
COc1cccc(C(=O)N[C@H](C(=O)N2CCC[C@H]2C(=O)NCCc2ccccc2Cl)c2ccccc2)c1	/	/	/	/	.	/	/
COc1cccc(-n2nc(C(C)=O)c(C#N)c2-c2ccco2)c1	.	.	.	9.4	.	.	.
CCSC1=N/C(=C\c2ccc3c(c2)OCO3)C(=O)S1	.	.	.	.	.	.	/
COc1ccc(/C=N/n2cnc3c([nH]c4ccccc43)c2=O)cc1COc1ccccn1	/	/	/	8.3	/	/	.
Cc1cc(C)n(CC(=O)NCc2ccccc2)c(=O)c1C#N	.	.	.	6.0	.	.	.
COC(=O)[C@]12C[C@H](CC(=O)NCCc3ccccc3OC)C(=O)N(Cc3ccccc3)C1=C[C@H](C(C)(C)C)O[C@@H]2C	/	/	/	/	.	/	/
Nc1ncnc(N2CCc3ccccc32)c1[N+](=O)[O-]	.	.	.	20	.	.	.
COC(=O)C1=C(C)N(Cc2ccc(Cl)cc2)C(=S)NC1c1ccccc1 (stereo not drawn)	/	/	/	/	.	/	/
CCOc1ccc(Nc2nc(C)cc(C)c2C#N)cc1	.	.	.	6.3	.	.	.
CC(=O)Nc1ccc(S(=O)(=O)NC(=O)C23CC4CC(CC(C4)C2)C3)cc1	.	.	.	7.5	.	.	.
